Diaph inh CS: diaphorase inhibition or chemical oxidation counter-screen; diaphorase resazurin-to-resorufin fluorescence, NADH, 16 min; bacterial (C. kluyveri) enzyme, not human; inhibition, % at 20 µM; 190,000 compounds, 0.69% hits;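 active = primary screen inhibition at 20 µM above a set limit, cut at about 50% in these data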;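 note: plate controls were DMSO with full reaction for no effect and wells lacking NADH for full effect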
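Test system: Clostridium kluyveri diaphorase enzyme / Quantity: diaphorase at 0.14 U/mL in enzyme working solution / Incubation: 16-min room-temperature incubation before reading / Benchmarks: NADH-free wells as positive control, DMSO-only neutral wells / Signal: resorufin fluorescence 544/590 nm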
ROMK primary: modulators of human ROMK potassium channel. P48048. Tet-inducible ROMK, thallium flux fluorescence; actives lie on both sides. B-score at 10 µM. 130,000 compounds, 2% hits. AID 1918;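 active = signal ratio slope over the read window, or its plate-corrected B-score, at least 3 SD from the plate mean, either direction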;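 note: B-score of the F/F0 ratio slope over 7 to 12 s after thallium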
Target sequence (P48048 whole entry, looked up): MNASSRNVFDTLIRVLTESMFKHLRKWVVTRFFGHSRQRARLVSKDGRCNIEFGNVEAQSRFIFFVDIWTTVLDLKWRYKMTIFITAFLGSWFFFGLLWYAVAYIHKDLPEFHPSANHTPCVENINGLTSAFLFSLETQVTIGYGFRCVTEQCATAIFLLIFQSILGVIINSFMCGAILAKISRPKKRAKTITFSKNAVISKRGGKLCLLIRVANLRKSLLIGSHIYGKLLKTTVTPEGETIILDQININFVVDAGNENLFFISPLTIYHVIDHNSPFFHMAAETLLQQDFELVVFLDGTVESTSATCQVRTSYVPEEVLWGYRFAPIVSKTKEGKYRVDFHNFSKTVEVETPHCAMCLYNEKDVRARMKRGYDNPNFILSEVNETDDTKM
Cl transport mod: modulates chloride dependent transport by human KCC2 | KCC2 cells, thallium flux FluoZin-2 fluorescence | 190,000 compounds, 2.2% hits | Q9H2X9 | B-score of Tl+ flux slope (higher = more flux/activation; lower = inhibition) at 10 µM | AID 1456;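 active = thallium flux slope and its plate-corrected score both differing from the plate sample mean at a set confidence after two filtering rounds, in either direction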;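 note: slope of fluorescence scaled to starting intensity during 10 to 20 s after thallium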
Lmaj promast: Leishmania major promastigote growth inhibition | AID 1063 | Leishmania major promastigotes, resazurin fluorescence viability | 200,000 compounds, 9% hits | inhibition, % at 10 µM; in the data active = inhibition above about 50%;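 note: promastigotes grown with compound for 44 hours at 28 °C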
Diaph act CS: counter-screen for diaphorase-based assays: diaphorase activators and chemical reducers | 190,000 compounds, 0.005% hits | AID 1229 | Diaphorase/resazurin coupled assay, resorufin fluorescence, 16 min; hits give high values; 1 = vehicle wells, 0 = NADH-free wells | activation factor at 20 µM;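 active = diaphorase activity raised at least twofold by the compound at 20 µM; inactive = activation factor below 2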
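Test system: Clostridium kluyveri diaphorase, purified enzyme. Buffer or medium: 50 mM HEPES pH 7.4 buffer plus MgCl2 and Tween 20. Also added: 0.114 mM NADH and 0.1 mM resazurin, final amounts. Dosing: compound 20 µM once, DMSO 1%. Schedule: 16 min enzyme reaction, ambient temperature. Detection: fluorescence of resorufin, 544 nm excitation, 590 nm emission.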
WT yeast gro inh: growth inhibition of WT yeast, mitochondrial fusion screen. mitochondrial fusion phenotypic screen, WT strain. inhibition, % at 10 µM. 190,000 compounds, 2.1% hits; in the data active = inhibition above about 58%; tested in S. cerevisiae
Starred values were filed as active, the others as inactive; . = not tested or not shown. This is a sample that favours compounds with a hit; in the whole collection about 12% have one here.

SMILES | Diaph inh CS | ROMK primary | Cl transport mod | Lmaj promast | Diaph act CS | WT yeast gro inh
COc1ccc(/C=C\C(=O)CC(O)(c2ccccc2)C(F)(F)F)cc1 (stereo not drawn) | 7.5 | -0.00104 | -2.65 | 100.0* | 0.9 | 24.8
Cc1ccc(C)c(OCC(O)CN2CCC(C)CC2)c1C (stereo not drawn) | 14.4 | -1.93 | . | 99.8* | 0.9 | 17.0
COC(=O)c1ccc(NC(=O)CN(c2ccc(C)cc2)S(=O)(=O)c2c(C)nn(C)c2C)cc1 | 18.6 | -0.207 | -1.11 | 6.7 | 0.8 | -1.7
Cc1ccc(N2C(=O)C3C4C=CC(CNC(=S)Nc5ccc(F)cc5)(O4)C3C2=O)cc1 (stereo not drawn) | -1.8 | -0.403 | 0.32 | 66.5* | 1 | -5.5
CC(C)c1csc(CN2CCN(Cc3ccc(F)c(F)c3)C(CCO)C2)n1 (stereo not drawn) | 6.3 | -1.54 | . | 69.7* | 0.9 | 3.9
C=CCN(C(=O)c1cccc(N2C(=O)C3CC=CC(C)C3C2=O)c1)c1ccccc1 (stereo not drawn) | 17.3 | -0.215 | -1.23 | -9.1 | 0.8 | 16.1
CCCCOc1ncnc2c1[nH]c1ccccc12 | 8.0 | . | 0.153 | 57.2* | 0.9 | 1.4
c1ccc(-c2nc(NCC3CCCO3)c3ccccc3n2)nc1 (stereo not drawn) | 3.6 | 0.604 | 0.786 | 100.3* | 1 | 17.7
O=[N+]([O-])c1c(NCCCO)cc(N2CCN(Cc3ccc4c(c3)OCO4)CC2)c2nonc12 | 36.2 | -2.98 | -1.44 | 0.9 | 0.6 | 7.6
CCC1CCc2c(sc(NC(=O)C3c4ccccc4Oc4ccccc43)c2C(N)=O)C1 (stereo not drawn) | 11.1 | . | 0.384 | 2.3 | 0.9 | 18.8
OCCCCCN=c1cc(-c2ccccc2)oc2ccc(Cl)cc12 | 4.4 | . | -0.485 | 95.5* | 1 | 3.5
CC(C)(C)C1CCC(C(=O)OCC(=O)Nc2ccc3[nH]c(=O)[nH]c3c2)CC1 (stereo not drawn) | 9.5 | -0.71 | 0.225 | 4.5 | 0.9 | 0.9
O=c1sc2ccccc2n1COc1ccccc1 | 69.5* | -1.26 | . | 1.4 | 0.3 | .
CCOc1cc(C=O)ccc1OCC(=O)N1CCCC1 | 23.0 | 1.1 | 0.182 | -6.8 | 0.8 | -9.3
CN(C)c1cccc2c(/C=N/O)ccc(N(C)C)c12 | 22.4 | 0.582 | 0.0448 | 2.1 | 0.8 | 7.6
Cc1noc(C)c1S(=O)(=O)N1CCCC(C(=O)NCCc2ccc(Cl)cc2)C1 (stereo not drawn) | 8.2 | . | -0.353 | 99.7* | 0.9 | 13.8
COc1cccc(-n2nc(-c3ccnn3-c3ccc(C)cc3)c(=O)n(C)c2=O)c1 | 14.9 | -0.00179 | . | 8.9 | 0.9 | -4.0
CCN(CC)C(=O)CSc1nc2c(sc(=S)n2-c2ccccc2)c(=O)n1Cc1ccco1 | 50.8* | -0.286 | -1.81 | 39.0 | 0.5 | -25.2
CC(C)OC(=O)Nc1ccc2c(c1)N(C(=O)N1CCN(C)CC1)c1ccccc1CC2 | . | -0.0486 | -1.24 | . | . | .
Cc1ccc(/C=N/n2cnc3sc(-c4ccccc4)cc3c2=O)o1 | 8.0 | -1.18 | . | 1.1 | 0.9 | 86.0*
CCOc1cc(/C=N/n2cnnc2)ccc1OS(=O)(=O)c1ccccc1 | 5.7 | -0.292 | -0.178 | 68.8* | 0.9 | -1.3
Cc1sc2ncn(CC(=O)N3CCCCC3)c(=O)c2c1C | 10.2 | 1.16 | -0.0233 | -7.3 | 0.9 | -2.9
CCN(CC)c1ccc(/C=N/NC(=O)Cc2cccs2)c(O)c1 | 35.7 | -0.977 | 0.462 | 98.2* | 0.6 | -24.2
CCOC(=O)C1=NOC(CNc2ncc(C(F)(F)F)cc2Cl)C1 (stereo not drawn) | 0.3 | -0.379 | -1.26 | -3.8 | 1 | 8.3
CCCCc1oc2ccccc2c1C(=O)c1cc(I)c(OCCN(CC)CC)c(I)c1 | -1.0 | . | . | 98.8* | 1 | 97.8
SMILES | Diaph inh CS | ROMK primary | Cl transport mod | Lmaj promast | Diaph act CS | WT yeast gro inh
O=c1cc(/C=C/c2ccccc2)oc2c1ccc1ccccc12 | 25.7 | -0.345 | -0.114 | -1.6 | 0.7 | 80.5*
Cc1ccccc1OCCOCCN1CCCCCC1 | 11.9 | 0.693 | 0.576 | 98.6* | 0.9 | -2.8
CCC(=O)NC(c1cccs1)c1cc(Cl)c2cccnc2c1O (stereo not drawn) | . | 0.0296 | 0.349 | 98.2* | . | -4.9
O=C(CSc1nc(NS(=O)(=O)c2ccccc2)cc(=O)[nH]1)Nc1ccc(F)cc1 | 17.0 | 0.112 | 0.676 | 0.5 | 0.8 | -8.2
Cc1nn(-c2ccccc2)c(C)c1/C=N/NC(=O)c1cc(C23CC4CC(CC(C4)C2)C3)[nH]n1 | 6.2 | . | . | 91.0* | 0.9 | 22.0
CC(C)c1ccc(NC(=O)NC2CC3CCC(C2)N3Cc2cccs2)cc1 (stereo not drawn) | -1.7 | 0.177 | -0.0511 | 73.0* | 1 | 3.0
CNc1ccc(C(=O)c2ccccc2C(=O)O)cc1[N+](=O)[O-] | 8.2 | -0.123 | . | 4.1 | 0.9 | -6.8
Cc1cccc2c(SCC(=O)NCC3CCCO3)nc(-c3ccc(F)cc3)nc12 (stereo not drawn) | -5.9 | . | 0.551 | 2.3 | 1.1 | 15.4
CN(C(=S)NC(=O)CCCOc1ccc(Cl)cc1Cl)c1ccccc1 | 7.2 | 0.301 | 38.5* | -1.7 | 0.9 | 12.8
O=C(CCc1ccc(S(=O)(=O)N2CCOCC2)cc1)Nc1nc(COc2ccccc2)cs1 | 20.6 | -1.05 | -2.22 | 95.6* | 0.8 | 0.1
O=C(CSc1n[nH]c(=O)n1-c1ccc2c(c1)OCCO2)Nc1ccccc1 | . | . | 1.19 | . | . | .
COc1cc2nc(CN3CCC(C(O)(c4ccccc4)c4ccccc4)CC3)[nH]c(=O)c2cc1OC | 14.8 | 0.485 | -0.779 | 23.1 | 0.9 | -5.3
COc1cc(OC)c(OC)cc1/C=N/Nc1nc2ccccc2[nH]1 | . | . | 0.522 | . | . | .
COc1ccc2nc(Nc3ccccc3OC)sc2c1 | 8.2 | -0.989 | 0.293 | 12.2 | 0.9 | 43.5
COc1ccc(NS(=O)(=O)c2cc(NC(=O)c3cccc(OCc4c(C)noc4C)c3)ccc2OC)cc1 | 21.2 | -0.153 | -1.9 | 97.9* | 0.8 | -15.4
Cn1cc(/C=C/C(=O)c2ccccc2)c2ccccc21 | . | . | -0.0202 | . | . | .
N#Cc1ccc(-c2ccc(F)cc2)nc1SCC(=O)Nc1sc2c(c1C#N)CCC2 | 12.9 | . | -0.0316 | -4.5 | 0.9 | 6.5
Cc1nn(-c2ccccc2)c(N)c1N=Nc1ccc(Cl)cc1 | 34.6 | . | 0.0638 | 13.7 | 0.7 | 81.2*
O=C1N/C(=N\c2ccccn2)SC1Cc1ccc(Cl)cc1 (stereo not drawn) | . | 0.304 | . | -5.3 | . | -4.4
O=C(Cc1cccs1)N(Cc1cccs1)C1(C(=O)NC2CCCC2)CCCCC1 | 3.7 | -1.52 | 0.244 | 25.8 | 1 | 8.9
Cc1ccc(-c2csc(/C=C3\SC(C)C(=O)N3CC(=O)Nc3ccccc3F)n2)cc1 (stereo not drawn) | . | . | -0.0228 | . | . | .
O=C(CN1CCN(C/C=C/c2ccccc2)CC1)NC(=O)NC1CCCCC1 | 3.3 | -1.57 | -0.247 | 37.9 | 1 | -25.8
CCOc1ccccc1CNc1ccc(O)cc1 | 44.9 | 0.125 | -0.175 | 22.4 | 0.6 | 21.9
COc1ccc2nc3sc(C(=O)NCCCN4CCc5ccccc5C4)cc3cc2c1 | 3.7 | -0.213 | 0.634 | 99.7* | 1 | 17.0
COc1ccc(-c2nc(NC(=O)c3n[nH]c(=O)c4ccccc34)sc2C)cc1 | 18.4 | 0.608 | -0.126 | 62.8* | 0.8 | -17.3
